This is an account of results in ChEMBL document CHEMBL4706507, “Chromones bearing amino acid residues: Easily accessible and potent inhibitors of the breast cancer resistance protein ABCG2” (Eur J Med Chem, 2020).

The target in data set [1] is T1, Broad substrate specificity ATP-binding cassette transporter ABCG2 (Homo sapiens, UniProt Q9UNQ0).
T1 sequence (Q9UNQ0 whole entry): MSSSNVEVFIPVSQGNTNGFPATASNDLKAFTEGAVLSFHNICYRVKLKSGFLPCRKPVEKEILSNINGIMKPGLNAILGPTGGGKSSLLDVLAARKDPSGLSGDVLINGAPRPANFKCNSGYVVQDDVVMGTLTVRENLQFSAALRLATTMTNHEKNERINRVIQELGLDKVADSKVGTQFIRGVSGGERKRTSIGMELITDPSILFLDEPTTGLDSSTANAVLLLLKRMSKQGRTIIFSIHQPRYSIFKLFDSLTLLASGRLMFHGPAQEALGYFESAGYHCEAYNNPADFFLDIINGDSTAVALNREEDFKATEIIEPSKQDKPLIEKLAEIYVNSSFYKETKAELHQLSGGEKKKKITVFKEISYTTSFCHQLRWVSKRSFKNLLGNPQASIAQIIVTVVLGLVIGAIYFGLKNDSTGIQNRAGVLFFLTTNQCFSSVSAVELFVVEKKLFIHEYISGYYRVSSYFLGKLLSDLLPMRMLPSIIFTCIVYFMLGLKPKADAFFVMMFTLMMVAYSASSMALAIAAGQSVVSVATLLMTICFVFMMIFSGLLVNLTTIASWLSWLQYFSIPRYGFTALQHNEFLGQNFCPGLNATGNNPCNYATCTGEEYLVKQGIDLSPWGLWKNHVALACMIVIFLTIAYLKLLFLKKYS
In words: (§1) Inhibition of ABCG2 (unknown origin) in HEK293 cells assessed as maximal inhibition of mitoxantrone efflux at 1 uM by fluorescence based flow cytometry relative to control. The format is cell-based. Conditions: hek293, 1 µM. An outline of the steps: (§2)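 Efflux assay in HEK293-ABCG2 cells, with parental HEK293 cells as negative control. Cells seeded at 5×10^4/well overnight, then given compound plus 4 µM mitoxantrone (0.5% DMSO) for 30 min at 37 °C. Cells washed, trypsinized and resuspended in cold DPBS with 2% BSA.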
On the technique in general: In flow cytometry, cells or beads pass a laser one at a time.

Data set [2] concerns the target T1, Broad substrate specificity ATP-binding cassette transporter ABCG2. In words: Inhibition of ABCG2 (unknown origin) in HEK293 cells assessed as maximal inhibition of mitoxantrone efflux by fluorescence based flow cytometry. In kind it is cell-based. In a few lines:
as §2

Data set [3] is described as follows: Cytotoxicity against human HEK293 cells assessed as cell viability at 10 uM measured after 72 hrs by MTT assay. The format is cell-based. Particulars: read-out: Activity.
Data set [4] deals with T1, Broad substrate specificity ATP-binding cassette transporter ABCG2. In words: Inhibition of ABCG2 (unknown origin) expressed in HEK293 cells assessed as maximal inhibition at 1 uM by FACS based flow cytometry. Conditions: hek293, 1 µM.
In data set [5] the target is T2, ABCB1 (Homo sapiens, UniProt P08183). In words: Inhibition of ABCB1 (unknown origin) expressed in NIH/3T3 cells assessed as maximal inhibition at 1 uM by FACS based flow cytometry.
In data set [6] the target is T2, ABCB1. In words: Inhibition of ABCB1 (unknown origin) expressed in NIH/3T3 cells assessed as maximal inhibition at 10 uM by FACS based flow cytometry.
Data set [7] deals with T3, ABCC1 (MRP1) (Homo sapiens, UniProt P33527). The data set is described as follows: Inhibition of ABCC1 (unknown origin) expressed in Flp-In-293 cells assessed as maximal inhibition at 1 uM by FACS based flow cytometry.
Data set [8] can be described thus: Cytotoxicity against human HEK293 cells assessed as cell viability at 20 uM measured after 72 hrs by MTT assay. The format is cell-based. Particulars: read-out: Activity. In general terms: Tetrazolium dyes change colour on reduction, which living cells bring about.
Data set [9] concerns the target T3, ABCC1 (MRP1). The data set is described as follows: Inhibition of ABCC1 (unknown origin) expressed in Flp-In-293 cells assessed as maximal inhibition at 10 uM by FACS based flow cytometry.
The target of data set [10] is T4, ABCG2 (Homo sapiens, UniProt Q9UNQ0).
T4 sequence (Q9UNQ0 whole entry): T1 sequence (Q9UNQ0 whole entry)
The data set is described as §1. In kind it is cell-based. Particulars: HEK293 cells with ABCG2, probe mitoxantrone, read-out: Imax. In a few lines: as §2

T2 sequence (P08183 whole entry): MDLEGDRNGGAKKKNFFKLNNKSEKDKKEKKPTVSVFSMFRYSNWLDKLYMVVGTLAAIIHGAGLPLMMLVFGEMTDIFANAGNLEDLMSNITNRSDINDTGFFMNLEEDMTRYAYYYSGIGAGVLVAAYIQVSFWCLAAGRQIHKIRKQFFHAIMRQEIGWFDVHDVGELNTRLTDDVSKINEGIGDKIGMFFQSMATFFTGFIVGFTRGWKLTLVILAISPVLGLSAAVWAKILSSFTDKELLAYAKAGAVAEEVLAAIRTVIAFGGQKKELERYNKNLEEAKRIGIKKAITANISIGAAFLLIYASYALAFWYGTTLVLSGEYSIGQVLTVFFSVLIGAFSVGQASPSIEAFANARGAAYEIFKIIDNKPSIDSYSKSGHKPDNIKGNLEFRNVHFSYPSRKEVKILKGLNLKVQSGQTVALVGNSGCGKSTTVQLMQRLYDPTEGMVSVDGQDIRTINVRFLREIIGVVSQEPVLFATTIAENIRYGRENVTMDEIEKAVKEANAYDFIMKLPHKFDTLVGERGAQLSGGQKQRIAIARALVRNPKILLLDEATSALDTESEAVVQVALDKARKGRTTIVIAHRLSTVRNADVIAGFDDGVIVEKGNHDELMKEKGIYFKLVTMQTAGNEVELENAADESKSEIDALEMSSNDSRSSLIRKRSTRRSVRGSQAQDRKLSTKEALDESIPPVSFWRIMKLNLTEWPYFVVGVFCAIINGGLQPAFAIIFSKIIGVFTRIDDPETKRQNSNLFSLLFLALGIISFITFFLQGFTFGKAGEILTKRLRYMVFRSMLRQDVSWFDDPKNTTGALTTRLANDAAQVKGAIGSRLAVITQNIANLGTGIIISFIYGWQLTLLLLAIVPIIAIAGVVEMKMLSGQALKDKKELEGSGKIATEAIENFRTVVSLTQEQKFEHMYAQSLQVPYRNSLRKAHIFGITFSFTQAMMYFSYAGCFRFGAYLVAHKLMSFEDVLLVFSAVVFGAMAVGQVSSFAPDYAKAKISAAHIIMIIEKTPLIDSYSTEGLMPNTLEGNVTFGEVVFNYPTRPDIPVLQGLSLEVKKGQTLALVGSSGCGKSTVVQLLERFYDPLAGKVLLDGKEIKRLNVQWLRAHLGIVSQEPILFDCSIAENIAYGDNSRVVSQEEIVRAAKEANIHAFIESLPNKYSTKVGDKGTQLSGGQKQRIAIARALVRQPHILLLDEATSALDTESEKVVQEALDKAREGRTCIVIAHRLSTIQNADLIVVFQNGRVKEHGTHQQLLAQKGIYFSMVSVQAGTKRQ
T3 sequence (P33527 whole entry): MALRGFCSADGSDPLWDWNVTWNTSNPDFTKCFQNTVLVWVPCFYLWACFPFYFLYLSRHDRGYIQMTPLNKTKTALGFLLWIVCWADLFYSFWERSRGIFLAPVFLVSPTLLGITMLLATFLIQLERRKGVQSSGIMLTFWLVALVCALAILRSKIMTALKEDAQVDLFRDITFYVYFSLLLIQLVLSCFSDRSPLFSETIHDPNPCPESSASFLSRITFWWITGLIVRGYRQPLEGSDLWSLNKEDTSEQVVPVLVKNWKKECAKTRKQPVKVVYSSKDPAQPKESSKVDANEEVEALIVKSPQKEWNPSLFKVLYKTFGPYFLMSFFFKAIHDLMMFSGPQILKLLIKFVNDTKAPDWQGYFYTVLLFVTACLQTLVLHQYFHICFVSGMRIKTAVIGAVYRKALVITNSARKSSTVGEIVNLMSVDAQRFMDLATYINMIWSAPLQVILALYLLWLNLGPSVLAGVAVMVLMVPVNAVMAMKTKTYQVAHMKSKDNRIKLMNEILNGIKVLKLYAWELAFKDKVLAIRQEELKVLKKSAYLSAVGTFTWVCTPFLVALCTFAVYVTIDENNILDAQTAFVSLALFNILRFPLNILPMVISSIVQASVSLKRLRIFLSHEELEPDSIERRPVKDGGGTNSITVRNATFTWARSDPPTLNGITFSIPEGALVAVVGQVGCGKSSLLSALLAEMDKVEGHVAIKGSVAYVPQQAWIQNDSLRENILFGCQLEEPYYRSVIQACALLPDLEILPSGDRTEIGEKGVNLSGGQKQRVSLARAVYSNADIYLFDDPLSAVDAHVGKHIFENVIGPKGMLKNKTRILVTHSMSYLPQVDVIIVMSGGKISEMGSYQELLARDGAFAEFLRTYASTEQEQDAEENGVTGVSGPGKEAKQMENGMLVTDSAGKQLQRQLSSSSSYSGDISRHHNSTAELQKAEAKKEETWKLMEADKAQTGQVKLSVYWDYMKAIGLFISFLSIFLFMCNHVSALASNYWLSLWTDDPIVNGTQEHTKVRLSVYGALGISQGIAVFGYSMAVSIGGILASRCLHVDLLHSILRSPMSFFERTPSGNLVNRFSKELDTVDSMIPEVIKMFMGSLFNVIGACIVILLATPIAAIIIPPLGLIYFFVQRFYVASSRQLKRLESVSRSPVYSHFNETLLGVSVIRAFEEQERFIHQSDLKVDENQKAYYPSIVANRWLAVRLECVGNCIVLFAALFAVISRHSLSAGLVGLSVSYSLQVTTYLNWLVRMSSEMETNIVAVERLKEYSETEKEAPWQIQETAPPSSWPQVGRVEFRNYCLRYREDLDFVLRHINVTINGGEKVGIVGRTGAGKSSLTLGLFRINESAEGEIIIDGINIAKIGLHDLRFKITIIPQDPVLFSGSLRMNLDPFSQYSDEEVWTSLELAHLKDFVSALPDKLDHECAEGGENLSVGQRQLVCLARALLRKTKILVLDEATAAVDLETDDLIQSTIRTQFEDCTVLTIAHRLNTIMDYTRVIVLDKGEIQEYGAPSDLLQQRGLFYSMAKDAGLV

What is called EC50 is the midpoint of the concentration-response curve. The term inhibition denotes the percentage by which the read-out fell short of the control. On to `COC(=O)[C@@H](Cc1c[nH]c2ccccc12)NC(=O)c1cc(=O)c2c(OCc3ccc(Br)cc3)cccc2o1`, for which, in data set [1], the Imax came to 85%. Also, in data set [2], the EC50 turned out to be 290 nM. The viability at 72 h, 10 µM in [3] was found to be 102%. In data set [4], the “inhibition (INH)” value was found to be 85%. In addition, the inhibition at 1 µM in data set [5] was determined as 7%; in data set [7], 11.9%. Further, the inhibition at 10 µM in [6] came out at 6%.

For `CC[C@@H](C)[C@H](NC(=O)c1cc(=O)c2c(OCc3ccccc3Br)cccc2o1)C(=O)N[C@@H](CC(C)C)C(=O)OC`, in data set [1], the Imax amounted to 83%. The EC50 in data set [2] was determined as 70 nM. The viability at 72 h, 20 µM in [8] stood at 104%. Moreover, in data set [4], the “inhibition (INH)” value is recorded as 83%. Also, the inhibition at 1 µM in [5] turned out to be 2%; in data set [7] it was 10%. The inhibition at 10 µM turned out to be 2% in [6] and 13% in data set [9].

`COC(=O)[C@H](Cc1ccccc1)NC(=O)c1cc(=O)c2c(OCc3ccccc3Br)cccc2o1`: the EC50 in data set [2] was 100 nM. Also, the viability at 72 h, 10 µM in data set [3] was found to be 82%. Moreover, the inhibition at 1 µM was 5% in [5] and 26% in [7]. Moreover, the inhibition at 10 µM in data set [6] was 6%.

In the case of `COC(=O)[C@H](Cc1c[nH]c2ccccc12)NC(=O)c1cc(=O)c2c(OCc3ccccc3Br)cccc2o1`, the Imax in data set [1] worked out at 94%. In addition, the EC50 in data set [2] worked out at 600 nM. For the same compound, in data set [3], the viability at 72 h, 10 µM came to 88%. In data set [4], the “inhibition (INH)” value is listed as 94%. The inhibition at 1 µM was determined as 7% in [5] and 23% in data set [7]. Also, the inhibition at 10 µM in data set [6] was 5%.

Take `COC(=O)[C@H](CC(C)C)NC(=O)c1cc(=O)c2c(OCc3ccccc3Br)cccc2o1`: the Imax in [1] turned out to be 115%. In addition, in [2], the EC50 worked out at 140 nM. Moreover, the viability at 72 h, 10 µM in data set [3] was found to be 87%. Moreover, in [4], the “inhibition (INH)” value is 115%. Besides, the inhibition at 1 µM worked out at 7% in data set [5] and 20% in data set [7]. Moreover, the inhibition at 10 µM in data set [6] came out at 5%.

Regarding `COC(=O)[C@H](Cc1c[nH]c2ccccc12)NC(=O)c1cc(=O)c2c(OCc3ccc(Br)cc3)cccc2o1`, in data set [1], the Imax is listed as 96%. In data set [2], the EC50 was 480 nM. Moreover, the viability at 72 h, 10 µM in data set [3] was determined as 77%. For the same compound, the “inhibition (INH)” value in data set [4] turned out to be 96%. Also, the inhibition at 1 µM in data set [5] turned out to be 7%; in [7] it was 10.3%. Besides, the inhibition at 10 µM in data set [6] turned out to be 6%.

For the compound `CC[C@@H](C)[C@H](NC(=O)c1cc(=O)c2c(OCc3ccccc3Br)cccc2o1)C(=O)OC`, the Imax in [1] came to 78%. Besides, in data set [2], the EC50 is 100 nM. Also, the “inhibition (INH)” value in data set [4] is listed as 78%. Moreover, the inhibition at 1 µM in data set [7] amounted to 5%.

Regarding `CC[C@@H](C)[C@H](NC(=O)c1cc(=O)c2c(OCc3ccccc3Br)cccc2o1)C(=O)N[C@H](C(=O)OC)C(C)C`, the Imax in [1] stood at 85%. Further, the EC50 in [2] worked out at 70 nM. Further, in data set [8], the viability at 72 h, 20 µM stood at 102%. In addition, the “inhibition (INH)” value in data set [4] is on record as 85%. For the same compound, the inhibition at 1 µM in data set [5] is 0%; in data set [7], 11%. Moreover, the inhibition at 10 µM in data set [6] was determined as 0%.

With `COC(=O)[C@@H](NC(=O)c1cc(=O)c2c(OCc3ccccc3Br)cccc2o1)C(C)C`, the Imax in data set [1] stood at 87%. Besides, the concentration for a half-maximal effect (EC50) in data set [2] worked out at 50 nM. Further, the viability at 72 h, 10 µM in data set [3] is 76%. The “inhibition (INH)” value in data set [4] amounted to 87%. Besides, the inhibition at 1 µM in data set [5] came out at 8%; in [7] it was 13%. Besides, the inhibition at 10 µM in data set [6] was 7%.

As to `COC(=O)[C@H](Cc1ccccc1)NC(=O)c1cc(=O)c2c(OCc3ccc(Br)cc3)cccc2o1`, the EC50 in data set [2] worked out at 270 nM. Also, the viability at 72 h, 10 µM in data set [3] was 84%. The inhibition at 1 µM in [5] worked out at 6%; in [7], 23%. Moreover, the inhibition at 10 µM in data set [6] amounted to 7%.

`CC[C@@H](C)[C@H](NC(=O)c1cc(=O)c2c(OCc3ccc(Br)cc3)cccc2o1)C(=O)N[C@@H](CC(C)C)C(=O)OC`: in [1], the Imax is listed as 52%. Also, the EC50 in data set [2] worked out at 110 nM. Further, the viability at 72 h, 20 µM in data set [8] turned out to be 101%. Further, the “inhibition (INH)” value in data set [4] is on record as 52%. For the same compound, the figures for the inhibition at 1 µM in [5] and in data set [7] were 4% and 11%, respectively. The inhibition at 10 µM in data set [6] is 6%.

On to `CC[C@@H](C)[C@H](NC(=O)c1cc(=O)c2c(OCc3ccc(Br)cc3)cccc2o1)C(=O)N[C@H](C(=O)OC)C(C)C`, for which the Imax in data set [1] is 72%. Besides, in [2], the EC50 was 250 nM. Also, the viability at 72 h, 20 µM in data set [8] was determined as 89%. In data set [4], the “inhibition (INH)” value is reported as 72%. The inhibition at 1 µM in data set [5] worked out at 2%; in data set [7] it was 12%. Moreover, the inhibition at 10 µM in data set [6] came to 11%.

With `CC[C@@H](C)[C@H](NC(=O)c1cc(=O)c2c(OCc3ccc(Br)cc3)cccc2o1)C(=O)OC`, in [10], the Emax at 1 µM amounted to 115%. The EC50 in data set [2] is 590 nM.
